Experimental data from ChEMBL document CHEMBL1127745, “Synthesis, resolution, and SAR of (+/-)-2-amino-N-methyl-alpha-(3-methyl-2-thienyl)benzeneethanamine++ + and related analogs as noncompetitive NMDA antagonists with neuroprotective properties” (J Med Chem, 1994).

Tests used:
Glutamate NMDA receptor = assay: Inhibition against NMDA receptor by displacement of [3H]TCP binding from rat cortical membranes; type: cell membranes, Membrane
Rattus norvegicus [1] = assay: Evaluated for reduction of NMDA-induced necrosis at 100 mg/kg subcutaneous dose in rats.; type: functional
Method in brief: (§1)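 Male Sprague-Dawley rats (280-310 g) under chloral hydrate (400 mg/kg ip). Unilateral dorsal hippocampal CA1 lesion made by stereotaxic infusion of NMDA 20 nmol over 5 min. Drugs given sc or ip 1 h before infusion. Brains perfusion-fixed at 7 days and cresyl violet-stained; lesion volume measured by image analysis. n = 4 per group, compared with control by t-test.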

Rattus norvegicus [2] = assay: Evaluated for reduction of NMDA-induced necrosis at 30 mg/kg subcutaneous dose in rats.; type: functional; method in brief: as §1
Rattus norvegicus [3] = assay: Evaluated for reduction of NMDA-induced necrosis volume at 30 mg/kg subcutaneous dose in rats.; type: functional; method in brief: as §1
Rattus norvegicus [4] = assay: Evaluated for reduction of NMDA-induced necrosis volume at 100 mg/kg subcutaneous dose in rats.; type: functional; method in brief: as §1
Mus musculus = assay: Effective dose required for 50% inhibition of clonic seizures in mice induced by racemic NMDLA when administered intraperitoneally; type: functional; details: ip
Method in brief: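 Swiss Webster mice, 10 per group, dosed ip with drug in distilled water 0.5 h before N-methyl-D,L-aspartic acid 350 mg/kg sc. Each mouse observed 30 min for clonic seizures lasting at least 3 s; protection means no seizure in that time. Controls received vehicle. ED50 taken at time of peak effect from three or more doses, Litchfield-Wilcoxon method.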

Rattus norvegicus [5] = assay: Reduction of photochemically induced cerebral focal ischemia in rat was evaluated at 1.0 mg/kg intravenous dose; type: functional
Method in brief: (§2)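 Male rats (300-350 g) under halothane (3 vol% induction, 1.2 vol% maintenance in O2). Rose Bengal (5 mg in 1 mL) infused through the femoral vein, then thrombotic focal cortical ischemia induced photochemically with light. Drug given iv 30 min after ischemia to groups of 5-7 rats. Infarct volume (mm3) measured by image analysis of cresyl violet-stained 20-µm sections.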

Gerbillinae [6] = assay: Percent reduction of carotid artery occlusion-induced hippocampal damage at 30 mg/kg intraperitoneal dose.; type: functional, Hippocampus
Method in brief: (§3)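 Male Mongolian gerbils (65-75 g, n = 14-15) under halothane (2.6 vol% induction, 1.2 vol% maintenance in N2:O2 2:1). Forebrain ischemia by bilateral 5-min carotid occlusion with reperfusion. Drug given ip 15 min before or 15 min after occlusion. CA1 cell necrosis rated on a 0-4 scale (0 none to 4 all CA1 cells). Group means compared by t-test.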

Rattus norvegicus [7] = assay: Reduction of photochemically induced cerebral focal ischemia in rat was evaluated at 0.1 mg/kg intravenous dose; type: functional; method in brief: as §2
Rattus norvegicus [8] = assay: Percent change in reduction of photochemically induced cerebral focal ischemia in control and treated rat at 1.0 mg/kg intravenous dose; type: functional; method in brief: as §2
Rattus norvegicus [9] = assay: Percent change in reduction of photochemically induced cerebral focal ischemia in control and treated rat at 0.3 mg/kg intravenous dose; type: functional; method in brief: as §2
Gerbillinae [10] = assay: Carotid artery occlusion-induced hippocampal damage was evaluated by using compound 15 min before carotid occlusion at 30 mg/kg intraperitoneal dose.; type: functional, Hippocampus; method in brief: as §3
Rattus norvegicus [11] = assay: Reduction of photochemically induced cerebral focal ischemia in rat was evaluated at 10 mg/kg intravenous dose; type: functional; method in brief: as §2
Gerbillinae [12] = assay: Percent reduction Carotid artery occlusion-induced hippocampal damage at 30 mg/kg intraperitoneal dose.; type: functional, Hippocampus; method in brief: as §3
Rattus norvegicus [13] = assay: Percent change in reduction of photochemically induced cerebral focal ischemia in control and treated rat at 3 mg/kg intravenous dose; type: functional; method in brief: as §2
Gerbillinae [14] = assay: Carotid artery occlusion-induced hippocampal damage was evaluated 15 min after carotid occlusion 10 mg/kg intraperitoneal dose; type: functional, Hippocampus; method in brief: as §3
Gerbillinae [15] = assay: Carotid artery occlusion-induced hippocampal damage was evaluated 15 min after carotid occlusion 30 mg/kg intraperitoneal dose; type: functional, Hippocampus; method in brief: as §3
Gerbillinae [16] = assay: Carotid artery occlusion-induced hippocampal damage was evaluated 15 min after carotid occlusion 50 mg/kg intraperitoneal dose; type: functional, Hippocampus; method in brief: as §3
Rattus norvegicus [17] = assay: Percent change in reduction of photochemically induced cerebral focal ischemia in control and treated rat at 10 mg/kg intravenous dose; type: functional; method in brief: as §2
Rattus norvegicus [18] = assay: Reduction of photochemically induced cerebral focal ischemia in rat was evaluated at 0.3 mg/kg intravenous dose; type: functional; method in brief: as §2
Rattus norvegicus [19] = assay: Reduction of photochemically induced cerebral focal ischemia in rat was evaluated at 3.0 mg/kg intravenous dose; type: functional; method in brief: as §2
Gerbillinae [20] = assay: Carotid artery occlusion-induced hippocampal damage was evaluated by using compound 15 min before carotid occlusion at 30 mg/kg intraperitoneal dose; type: functional, Hippocampus; method in brief: as §3
Gerbillinae [21] = assay: Percent reduction Carotid artery occlusion-induced hippocampal damage at 10 mg/kg intraperitoneal dose.; type: functional, Hippocampus; method in brief: as §3
Gerbillinae [22] = assay: Percent reduction Carotid artery occlusion-induced hippocampal damage at 50 mg/kg intraperitoneal dose.; type: functional, Hippocampus; method in brief: as §3
Rattus norvegicus [23] = assay: Reduction of photochemically induced cerebral focal ischemia in rat was evaluated 3.0 mg/kg intravenous dose; type: functional; method in brief: as §2
Rattus norvegicus [24] = assay: Percent change in reduction of photochemically induced cerebral focal ischemia in control and treated rat at 3.0 mg/kg intravenous dose; type: functional; method in brief: as §2
Gerbillinae [25] = assay: Carotid artery occlusion-induced hippocampal damage was evaluated 15 min after carotid occlusion 60 mg/kg intraperitoneal dose; type: functional, Hippocampus; method in brief: as §3
Rattus norvegicus [26] = assay: Percent change in reduction of photochemically induced cerebral focal ischemia in control and treated rat at 20 mg/kg intravenous dose; type: functional; method in brief: as §2
Gerbillinae [27] = assay: Carotid artery occlusion-induced hippocampal damage was evaluated 15 min before carotid occlusion at 60 mg/kg intraperitoneal dose.; type: functional, Hippocampus; method in brief: as §3
Rattus norvegicus [28] = assay: Reduction of photochemically induced cerebral focal ischemia in rat was evaluated at 20.0 mg/kg intravenous dose; type: functional; method in brief: as §2
Rattus norvegicus [29] = assay: Reduction of photochemically induced cerebral focal ischemia in rat was evaluated 10.0 mg/kg intravenous dose; type: functional; method in brief: as §2
Gerbillinae [30] = assay: Carotid artery occlusion-induced hippocampal damage was evaluated 15 min before carotid occlusion at 30 mg/kg intraperitoneal dose.; type: functional, Hippocampus; method in brief: as §3
Gerbillinae [31] = assay: Carotid artery occlusion-induced hippocampal damage was evaluated by using compound 15 min before carotid occlusion at 5 mg/kg intraperitoneal dose.; type: functional, Hippocampus; method in brief: as §3
Rattus norvegicus [32] = assay: Evaluated for reduction of NMDA-induced necrosis volume at 7.0 mg/kg intraperitoneally dose in rats.; type: functional; details: route intraperitoneal; method in brief: as §1
Rattus norvegicus [33] = assay: Reduction of photochemically induced cerebral focal ischemia in rat was evaluated by using compound at 3 mg/kg intravenous dose; type: functional; method in brief: as §2
Rattus norvegicus [34] = assay: Evaluated for reduction of NMDA-induced necrosis at 0.7 mg/kg intraperitoneal dose in rats.; type: functional; method in brief: as §1
Gerbillinae [35] = assay: Percent reduction of carotid artery Carotid artery occlusion-induced hippocampal damage at 5 mg/kg intraperitoneal dose.; type: functional, Hippocampus; method in brief: as §3
Rattus norvegicus [36] = assay: Reduction of photochemically induced cerebral focal ischemia in rat was evaluated by using control at 3 mg/kg intravenous dose; type: functional; method in brief: as §2
Rattus norvegicus [37] = assay: Evaluated for reduction of NMDA-induced necrosis at 7.0 mg/kg intraperitoneal dose in rats.; type: functional; method in brief: as §1
Rattus norvegicus [38] = assay: Evaluated for reduction of NMDA-induced necrosis volume at 2.0 mg/kg intraperitoneally dose in rats.; type: functional; details: route intraperitoneal; method in brief: as §1
Rattus norvegicus [39] = assay: Evaluated for reduction of NMDA-induced necrosis volume at 0.7 mg/kg intraperitoneally dose in rats.; type: functional; details: route intraperitoneal; method in brief: as §1
Gerbillinae [40] = assay: Carotid artery occlusion-induced hippocampal damage was evaluated by using control 15 min before carotid occlusion at 5 mg/kg intraperitoneal dose.; type: functional, Hippocampus; method in brief: as §3
Rattus norvegicus [41] = assay: Evaluated for reduction of NMDA-induced necrosis at 2.0 mg/kg intraperitoneal dose in rats.; type: functional; method in brief: as §1

## O=C(O)C1CN(CCCP(=O)(O)O)CCN1 (stereo not given)
Glutamate NMDA receptor
  IC50: > 100000 nM

## CCNC(Cc1ccccc1N)c1sccc1C.Cl (stereo not given)
Rattus norvegicus [1]
  Reduction: 95%
Rattus norvegicus [2]
  Reduction: 67%
Glutamate NMDA receptor
  IC50: 43 nM
Rattus norvegicus [3]
  Volume: 0.059 µM
Rattus norvegicus [4]
  Volume: 0.0098 µM
Mus musculus
  ED50: 6.4 mg/kg

## Cc1ccsc1C(Cc1ccccc1N(C)C)N(C)C (stereo not given)
Glutamate NMDA receptor
  IC50: 330 nM
Mus musculus
  ED50: > 60 mg/kg

## CCCNC(Cc1ccccc1N)c1sccc1C.Cl (stereo not given)
Glutamate NMDA receptor
  IC50: 130 nM
Mus musculus
  ED50: 14.1 mg/kg

## CNc1ccccc1CC(NC)c1sccc1C.Cl (stereo not given)
Glutamate NMDA receptor
  IC50: 3800 nM
Mus musculus
  ED50: > 60 mg/kg

## CNC(Cc1ccccc1N)c1sccc1C.Cl (stereo in doubt; (+)3a)
Rattus norvegicus [5]
  Treated: 67
Gerbillinae [6]
  Reduction: 51%
Rattus norvegicus [7]
  Treated: 59
Rattus norvegicus [8]
  Change: 14%
Rattus norvegicus [9]
  Change: 13%
Glutamate NMDA receptor
  IC50: 180 nM
Gerbillinae [10]
  Treated: 1.5

## CNC(Cc1ccc(Cl)cc1N)c1sccc1C.Cl (stereo not given)
Glutamate NMDA receptor
  IC50: 18000 nM
Mus musculus
  ED50: ≥ 60 mg/kg

## Cc1ccsc1C(Cc1ccccc1N)N(C)C (stereo not given)
Glutamate NMDA receptor
  IC50: 370 nM
Mus musculus
  ED50: > 60 mg/kg

## CNC(Cc1cc(Cl)ccc1N)c1sccc1C (stereo not given)
Glutamate NMDA receptor
  IC50: 25 nM
Mus musculus
  ED50: ≥ 30 mg/kg

## CNC(Cc1ccccc1N)c1cccs1.Cl (stereo not given)
Mus musculus
  ED50: > 60 mg/kg

## CNc1ccccc1CC(c1sccc1C)N(C)C (stereo not given)
Mus musculus
  ED50: > 60 mg/kg

## CNC(Cc1ccccc1N)c1sccc1C.Cl (stereo in doubt; 3a)
Rattus norvegicus [11]
  Treated: 86
Gerbillinae [12]
  Reduction: 26%
Rattus norvegicus [5]
  Treated: 57
Gerbillinae [6]
  Reduction: 75%
Rattus norvegicus [1]
  Reduction: 68%
Rattus norvegicus [13]
  Change: -16%
Gerbillinae [14]
  Treated: 2.8
Gerbillinae [15]
  Treated: 2.13
Gerbillinae [16]
  Treated: 2.13
Rattus norvegicus [8]
  Change: -27%
Rattus norvegicus [9]
  Change: 0%
Rattus norvegicus [17]
  Change: 6%
Rattus norvegicus [18]
  Treated: 72
Rattus norvegicus [19]
  Treated: 63
Glutamate NMDA receptor
  IC50: 350 nM
Rattus norvegicus [4]
  Volume: 0.057 µM
Gerbillinae [20]
  Treated: 0.3
Gerbillinae [21]
  Reduction: 2%
Gerbillinae [22]
  Reduction: 18%
Mus musculus
  ED50: 27.8 mg/kg

## CNC(Cc1cc(Br)ccc1N)c1sccc1C (stereo not given)
Glutamate NMDA receptor
  IC50: 45 nM
Mus musculus
  ED50: > 5 mg/kg

## CNC(Cc1ccccc1N)c1sccc1C.Cl (single isomer, unassigned; (-))
Rattus norvegicus [23]
  Treated: 73
Rattus norvegicus [5]
  Treated: 66
Rattus norvegicus [24]
  Change: 6%
Gerbillinae [25]
  Treated: 3.3
Rattus norvegicus [26]
  Change: 13%
Gerbillinae [27]
  Treated: 0.9
Gerbillinae [6]
  Reduction: 32%
Rattus norvegicus [8]
  Change: 7%
Rattus norvegicus [28]
  Treated: 79
Rattus norvegicus [29]
  Treated: 93
Gerbillinae [30]
  Treated: 2.8
Glutamate NMDA receptor
  IC50: 57000 nM

## C[C@]12N[C@H](Cc3ccccc31)c1ccccc12 [DIZOCILPINE]
Gerbillinae [31]
  Treated: 0.8
Rattus norvegicus [32]
  Volume: 0.0025 µM
Rattus norvegicus [33]
  Treated: 52
Rattus norvegicus [13]
  Change: -24%
Rattus norvegicus [34]
  Reduction: <44%
Gerbillinae [35]
  Reduction: <22%
Rattus norvegicus [36]
  Control: 68
Rattus norvegicus [37]
  Reduction: <98%
Rattus norvegicus [38]
  Volume: 0.01 µM
Rattus norvegicus [39]
  Volume: 0.1 µM
Gerbillinae [40]
  Control: 1.05
Mus musculus
  ED50: 0.38 mg/kg
Rattus norvegicus [41]
  Reduction: <94%

## Cc1ccsc1C(N)Cc1ccccc1N.Cl (stereo not given)
Glutamate NMDA receptor
  IC50: 4000 nM
Mus musculus
  ED50: 19 mg/kg

## CNC(Cc1ccccc1N)c1ccc(C)s1 (stereo not given)
Glutamate NMDA receptor
  IC50: 5200 nM
Mus musculus
  ED50: > 60 mg/kg

## CNC(Cc1ccc(C(F)(F)F)cc1N)c1sccc1C (stereo not given)
Glutamate NMDA receptor
  IC50: > 10000 nM
